We go through one compound from ChEMBL document CHEMBL4350954, “Identification of Thienopyrimidine Scaffold as an Inhibitor of the ABC Transport Protein ABCC1 (MRP1) and Related Transporters Using a Combined Virtual Screening Approach” (J Med Chem, 2019).

The target in series [1] is T1, Multidrug resistance-associated protein 1 (Homo sapiens, UniProt P33527). Nature of the series: Reversal of ABCC1 (unknown origin)-mediated multidrug resistance in MDCK2 cells co-expressing MRP1 (unknown origin) assessed as resistance factor by measuring [GI50(resistant cell line without or with compound)/ GI50(sensitive cell line)] at 5 uM incubated for 72 hrs by MTT assay (reference value: 7). Type of series: cell-based. (Formazan colour is commonly taken as a measure of viable cells.)
T1 sequence (P33527 whole entry): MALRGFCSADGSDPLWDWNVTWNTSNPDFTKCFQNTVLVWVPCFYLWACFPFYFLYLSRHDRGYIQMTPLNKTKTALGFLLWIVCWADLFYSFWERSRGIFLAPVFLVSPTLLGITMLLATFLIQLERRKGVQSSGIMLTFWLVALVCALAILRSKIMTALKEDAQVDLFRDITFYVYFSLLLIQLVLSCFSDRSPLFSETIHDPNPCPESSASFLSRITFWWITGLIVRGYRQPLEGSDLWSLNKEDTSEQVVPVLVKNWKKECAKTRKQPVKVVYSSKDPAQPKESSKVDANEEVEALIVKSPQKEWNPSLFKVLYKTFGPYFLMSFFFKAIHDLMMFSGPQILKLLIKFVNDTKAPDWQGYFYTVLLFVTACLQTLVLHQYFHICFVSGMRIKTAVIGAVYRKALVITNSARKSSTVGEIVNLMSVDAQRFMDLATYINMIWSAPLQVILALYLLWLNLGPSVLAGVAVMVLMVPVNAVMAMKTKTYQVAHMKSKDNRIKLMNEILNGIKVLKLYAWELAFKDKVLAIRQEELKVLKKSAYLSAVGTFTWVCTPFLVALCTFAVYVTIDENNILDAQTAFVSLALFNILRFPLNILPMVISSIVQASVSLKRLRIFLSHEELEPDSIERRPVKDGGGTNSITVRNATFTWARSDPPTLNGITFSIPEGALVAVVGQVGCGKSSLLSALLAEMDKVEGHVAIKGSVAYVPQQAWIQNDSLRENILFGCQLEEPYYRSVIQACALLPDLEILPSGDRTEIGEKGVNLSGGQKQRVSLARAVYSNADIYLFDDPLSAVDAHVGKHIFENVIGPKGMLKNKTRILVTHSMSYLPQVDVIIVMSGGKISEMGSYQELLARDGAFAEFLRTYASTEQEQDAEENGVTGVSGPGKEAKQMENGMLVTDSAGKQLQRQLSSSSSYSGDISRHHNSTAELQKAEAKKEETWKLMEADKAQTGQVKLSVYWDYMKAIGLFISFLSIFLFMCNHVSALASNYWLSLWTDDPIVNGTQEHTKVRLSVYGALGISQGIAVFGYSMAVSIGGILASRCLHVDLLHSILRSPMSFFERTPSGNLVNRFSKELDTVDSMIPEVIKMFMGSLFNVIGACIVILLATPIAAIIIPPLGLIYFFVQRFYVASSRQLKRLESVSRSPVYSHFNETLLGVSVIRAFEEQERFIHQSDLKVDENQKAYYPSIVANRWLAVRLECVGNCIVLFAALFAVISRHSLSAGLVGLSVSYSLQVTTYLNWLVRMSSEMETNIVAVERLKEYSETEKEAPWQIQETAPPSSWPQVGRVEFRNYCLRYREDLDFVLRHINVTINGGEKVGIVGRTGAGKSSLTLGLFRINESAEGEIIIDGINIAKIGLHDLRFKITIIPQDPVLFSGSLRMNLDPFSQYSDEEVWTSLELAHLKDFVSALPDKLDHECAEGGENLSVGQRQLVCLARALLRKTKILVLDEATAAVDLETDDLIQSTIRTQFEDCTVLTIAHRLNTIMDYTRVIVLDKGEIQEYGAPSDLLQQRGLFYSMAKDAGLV

For series [2], the target named is T2, Broad substrate specificity ATP-binding cassette transporter ABCG2 (Homo sapiens, UniProt Q9UNQ0).
T2 sequence (Q9UNQ0 whole entry): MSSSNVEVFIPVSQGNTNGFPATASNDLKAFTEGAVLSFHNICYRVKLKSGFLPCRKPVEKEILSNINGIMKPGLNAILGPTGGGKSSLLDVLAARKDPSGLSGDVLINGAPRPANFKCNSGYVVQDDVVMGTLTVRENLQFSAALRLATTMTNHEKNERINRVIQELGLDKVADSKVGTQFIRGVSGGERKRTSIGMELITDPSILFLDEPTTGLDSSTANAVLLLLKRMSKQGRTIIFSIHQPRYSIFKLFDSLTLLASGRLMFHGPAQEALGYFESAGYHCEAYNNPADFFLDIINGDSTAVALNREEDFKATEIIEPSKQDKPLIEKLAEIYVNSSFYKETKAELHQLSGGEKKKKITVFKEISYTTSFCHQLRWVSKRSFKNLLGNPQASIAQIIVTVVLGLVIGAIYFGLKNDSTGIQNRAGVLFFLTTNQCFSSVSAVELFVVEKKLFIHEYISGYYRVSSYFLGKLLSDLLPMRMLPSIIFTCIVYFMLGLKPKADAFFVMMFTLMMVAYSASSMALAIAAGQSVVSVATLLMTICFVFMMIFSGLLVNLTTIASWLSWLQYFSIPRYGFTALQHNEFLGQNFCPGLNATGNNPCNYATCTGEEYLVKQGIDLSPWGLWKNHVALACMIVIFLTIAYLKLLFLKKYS
The experiment in a line: Inhibition of ABCG2 (unknown origin) expressed in MDCK2 cells co-expressing BCRP (unknown origin) assessed as effect on pheophorbide A accumulation pre-incubated for 20 mins followed by pheophorbide A addition and measured after 120 mins by flow cytometric analysis. Type of series: cell-based. An outline of the steps:
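Pheophorbide A accumulation assay in ABCG2-transfected MDCK II BCRP cells. Ko143 at 10 µM set 100% and no compound set 0%. Screening was at 10 µM; compounds reaching >20% (+SEM) got IC50 curves constrained to the Ko143 maximum at 10 µM. Values are reported as mean ± SEM.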

Series [3] addresses T3, ATP-dependent translocase ABCB1 (Homo sapiens, UniProt P08183). Nature of the series: Reversal of ABCB1-mediated multidrug resistance in human A2780/ADR cells assessed as resistance factor by measuring [GI50(resistant cell line without or with compound)/ GI50(sensitive cell line)] at 10 uM incubated for 72 hrs by MTT assay (reference value: 49). The series is classed as cell-based. In outline: (§1)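 MDR reversal assay with daunorubicin at 10 nM–10 µM, alone or with test compound at 0.5, 1, 5 or 10 µM. Resistant cells were ABCB1-overexpressing A2780/ADR or MDCK II MDR1, with sensitive A2780 or MDCK II cells as comparators. Resistance factor = resistant GI50 / sensitive GI50. EC50 was derived from resistance factors versus modulator concentration. Values are from ≥3 experiments in duplicate ± SEM.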

Series [4] can be described thus: Growth inhibition of MDCK2 cells co-expressing BCRP (unknown origin) after 72 hrs by MTT assay. The series is classed as ADME, cell-based, Canis lupus familiaris, MDCK-II. To be noted: dog. In outline: (§2)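 MTT-based cytotoxicity assay giving GI50 of the compound alone in each listed parental, selected or transfected cell line.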
The target in series [5] is T2, Broad substrate specificity ATP-binding cassette transporter ABCG2. Nature of the series: Reversal of ABCG2 (unknown origin)-mediated multidrug resistance in MDCK2 cells co-expressing BCRP (unknown origin) assessed as resistance factor by measuring [GI50(resistant cell line without or with compound)/ GI50(sensitive cell line)] at 5 uM incubated for 72 hrs by MTT assay (reference value: 27). The series is classed as cell-based.

The nature of series [6]: Growth inhibition of human MCF7 cells incubated for 72 hrs by MTT assay. The series is classed as cell-based. In outline: as §2
In series [7] the target is T3, ATP-dependent translocase ABCB1. Nature of the series: Reversal of ABCB1-mediated multidrug resistance in human A2780/ADR cells assessed as resistance factor by measuring [GI50(resistant cell line without or with compound)/ GI50(sensitive cell line)] at 5 uM incubated for 72 hrs by MTT assay (reference value: 49). The series is classed as cell-based. An outline of the steps: as §1

Series [8] has the same target. Nature of the series: Reversal of ABCB1 (unknown origin)-mediated multidrug resistance in MDCK2 cells co-expressing MDR1 (unknown origin) assessed as resistance factor by measuring [GI50(resistant cell line without or with compound)/ GI50(sensitive cell line)] at 5 uM incubated for 72 hrs by MTT assay (reference value: 17). The series is classed as cell-based. An outline of the steps:
as §1

The target in series [9] is T1, Multidrug resistance-associated protein 1. The experiment in a line: Reversal of ABCC1-mediated multidrug resistance in human H69AR cells assessed as resistance factor by measuring [GI50(resistant cell line without or with compound)/ GI50(sensitive cell line)] at 10 uM incubated for 72 hrs by MTT assay (reference value: 8.2). The series is classed as cell-based.
For series [10], the target named is T3, ATP-dependent translocase ABCB1. The experiment in a line: Competitive inhibition of ABCB1-mediated calcein-AM transport in human A2780/ADR cells at 0.056 to 0.316 uM by Lineweaver-Burk plot analysis. The series is classed as cell-based. An outline of the steps:
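Kinetic study of calcein AM transport by Lineweaver-Burk analysis. ABCC1 was studied in H69AR cells with calcein AM at 0.25, 0.3, 0.45, 0.6 and 0.8 µM and inhibitor at 0.316, 0.562, 1.00 and 1.78 µM plus a zero control. ABCB1 was studied in A2780/ADR cells with calcein AM at 0.2–0.8 µM and inhibitor at 0.056, 0.100, 0.178 and 0.316 µM plus a zero control.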

Series [11] shares this target. The experiment in a line: Reversal of ABCB1 (unknown origin)-mediated multidrug resistance in MDCK2 cells co-expressing MDR1 (unknown origin) assessed as resistance factor by measuring [GI50(resistant cell line without or with compound)/ GI50(sensitive cell line)] at 10 uM incubated for 72 hrs by MTT assay (reference value: 17). Type of series: cell-based. An outline of the steps:
as §1

In series [12] the target is T2, Broad substrate specificity ATP-binding cassette transporter ABCG2. Nature of the series: Reversal of ABCG2 (unknown origin)-mediated multidrug resistance in MDCK2 cells co-expressing BCRP (unknown origin) assessed as resistance factor by measuring [GI50(resistant cell line without or with compound)/ GI50(sensitive cell line)] at 0.5 uM incubated for 72 hrs by MTT assay (reference value: 27). The series is classed as cell-based.

Series [13] in a line: Growth inhibition of human MCF7/MX cells incubated for 72 hrs by MTT assay. An outline of the steps: as §2
For the next series, the system named is ABCG2 (BCRP). The experiment in a line: Therapeutic index, ratio of GI50 for MDCK2 cells co-expressing BCRP (unknown origin) to IC50 for ABCG2 (unknown origin) expressed in MDCK2 cells co-expressing BCRP (unknown origin). The series is classed as toxicity, cell-based. To be noted: dog, read-out: TI. An outline of the steps: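 Therapeutic ratio = GI50 from the MTT cytotoxicity assay / IC50 from the inhibition assay in the same cell line. The cell lines were H69AR (calcein AM, ABCC1), A2780/ADR (calcein AM, ABCB1) and MDCK II BCRP (pheophorbide A, ABCG2).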

Series [14] concerns the target T2, Broad substrate specificity ATP-binding cassette transporter ABCG2. The experiment in a line: Reversal of ABCG2-mediated multidrug resistance in human MCF-7/MX cells assessed as resistance factor by measuring [GI50(resistant cell line without or with compound)/ GI50(sensitive cell line)] at 5 uM incubated for 72 hrs by MTT assay (reference value: 789). Type of series: cell-based.

T3 sequence (P08183 whole entry): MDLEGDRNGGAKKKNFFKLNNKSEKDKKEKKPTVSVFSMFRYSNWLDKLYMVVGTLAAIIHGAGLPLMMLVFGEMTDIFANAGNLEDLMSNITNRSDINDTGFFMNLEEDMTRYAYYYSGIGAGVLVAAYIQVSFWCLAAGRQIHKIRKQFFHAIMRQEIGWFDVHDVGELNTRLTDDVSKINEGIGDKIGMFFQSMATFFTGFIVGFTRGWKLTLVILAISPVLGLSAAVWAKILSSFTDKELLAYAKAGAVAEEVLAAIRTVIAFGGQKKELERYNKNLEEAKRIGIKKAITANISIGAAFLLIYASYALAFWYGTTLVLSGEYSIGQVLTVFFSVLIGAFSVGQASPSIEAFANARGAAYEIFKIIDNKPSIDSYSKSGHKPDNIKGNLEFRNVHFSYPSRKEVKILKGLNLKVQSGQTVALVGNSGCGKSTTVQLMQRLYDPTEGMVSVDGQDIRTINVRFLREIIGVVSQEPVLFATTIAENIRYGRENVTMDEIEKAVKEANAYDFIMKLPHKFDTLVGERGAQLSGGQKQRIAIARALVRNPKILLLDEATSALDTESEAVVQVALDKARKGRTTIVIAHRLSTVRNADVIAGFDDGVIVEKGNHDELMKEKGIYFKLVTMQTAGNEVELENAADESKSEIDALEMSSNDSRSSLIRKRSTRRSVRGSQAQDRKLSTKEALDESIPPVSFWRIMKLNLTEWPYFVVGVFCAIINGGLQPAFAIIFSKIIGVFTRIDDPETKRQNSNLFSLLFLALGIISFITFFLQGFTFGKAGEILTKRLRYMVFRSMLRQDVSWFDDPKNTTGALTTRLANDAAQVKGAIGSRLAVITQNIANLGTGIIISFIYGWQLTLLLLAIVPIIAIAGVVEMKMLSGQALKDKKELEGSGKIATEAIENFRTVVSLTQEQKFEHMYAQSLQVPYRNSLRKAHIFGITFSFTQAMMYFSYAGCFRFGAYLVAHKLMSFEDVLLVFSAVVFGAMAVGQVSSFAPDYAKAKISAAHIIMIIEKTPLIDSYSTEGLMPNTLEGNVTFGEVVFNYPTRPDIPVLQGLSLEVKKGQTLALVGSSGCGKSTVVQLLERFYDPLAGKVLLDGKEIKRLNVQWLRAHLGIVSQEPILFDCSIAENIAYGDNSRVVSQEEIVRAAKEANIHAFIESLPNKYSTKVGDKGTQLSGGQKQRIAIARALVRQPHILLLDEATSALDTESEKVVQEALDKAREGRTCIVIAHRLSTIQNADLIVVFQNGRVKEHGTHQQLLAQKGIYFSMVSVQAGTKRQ

As usually defined, the IC50 is the midpoint of a concentration-inhibition curve. In general, GI50 refers to the concentration giving 50% growth inhibition. A high value points to less potent growth inhibition. Regarding `CC1CCc2c(sc3nc(-c4cccnc4)nc(N4CCN(C(C(N)=O)c5ccccc5)CC4)c23)C1` (stereo not given), the RatioGI50 turned out to be 2.2 in series [1]; 4.1 in [3]; 4.5 in series [5]; 6.3 in series [7]; 0.9 in series [8]; 3 in series [9]. Further, the figures for the RatioGI50 in series [11], in [12] and in series [14] were 0.5, 21 and 179, respectively. Also, the IC50 in series [2] stood at 2.38 µM. The 50% growth inhibitory concentration (GI50) at 72 h in series [4] was determined as 16.4 µM; in series [6], 57.8 µM; in series [13], 47 µM. In [10], the “inhibition (INH)” value is reported as “Active”. Moreover, in the series with ABCG2 (BCRP), the selectivity ratio amounted to 6.9.
